Series [1] concerns MV4-11. Put plainly: Induction of apoptosis in human MV4-11 cells assessed as early apoptotic cells at 0.5 uM after 24 hrs by annexin V-FITC/propidium iodide staining-based flow cytometric method (reference value: 3.54%). The format is functional.
Series [2] has as its target Receptor-type tyrosine-protein kinase FLT3 (Homo sapiens) (UniProt P36888). Put plainly: Inhibition of FLT3 phosphorylation in human MV4-11 cells at 0.02 to 1 uM after 24 hrs by Western blot analysis. The format is cell-based. An outline of the steps:
(§1)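 MV4-11 cells treated with increasing concentrations of compound for 24 h. Lysates immunoblotted for phosphorylated FLT3, STAT5, ERK, AKT and Rb.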

Series [3] concerns MV4-11. The series is described as follows: Antitumor activity against human MV4-11 cells xenografted in nu/nu mouse assessed as tumor regression at 15 mg/kg, iv qd measured on day 21 relative to vehicle-treated control. Type of series: functional. For orientation: In xenograft studies the graft and the host belong to different species.
Series [4] can be described thus: Terminal half life in human liver microsomes by LC-MS/MS analysis. The format is ADME, microsome. Conditions: read-out: beta t1/2 (converted). A digest of the protocol:
(§2)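 Metabolic stability measured by incubating compound in human, rat, mouse, dog and monkey liver microsomes. Terminal t1/2 determined.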
Background: Liver microsomes are a subcellular fraction often used to study metabolism.

The subject of series [5] is MV4-11. The series is described as follows: Induction of apoptosis in human MV4-11 cells assessed as late apoptotic cells at 0.2 uM after 24 hrs by annexin V-FITC/propidium iodide staining-based flow cytometric method (reference value: 2.54%). Type of series: functional.
A further series has as its system RS4-11. Put plainly: Growth inhibition of human RS4:11 cells after 72 hrs by CellTiter-Glo assay. The format is functional. The conditions noted are these: RS4-11, 72 h. A general note: Cellular ATP, detected with luciferase, serves as a proxy for viable cell number.
The nature of series [6]: Intrinsic clearance in human liver microsomes by LC-MS/MS analysis. Type of series: ADME, microsome. Conditions: read-out: CLH.
The next series deals with CDK2/Cyclin A1 (Homo sapiens, UniProt P24941). The series is described as follows: Inhibition of human CDK2/Cyclin A1 using histone H1 as substrate preincubated for 20 mins followed by [gamma-33P]-ATP addition measure after 120 mins by filter binding method. The format is protein-complex assay. A digest of the protocol: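 Compound preincubated with kinase 20 min at room temperature. Filter-binding read-out, curve-fitted IC50; mean ± SD of three independent experiments.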

Series [7] has as its system MV4-11. The series is described as follows: Induction of apoptosis in human MV4-11 cells assessed as late apoptotic cells at 0.5 uM after 24 hrs by annexin V-FITC/propidium iodide staining-based flow cytometric method (reference value: 2.54%). Type of series: functional.
A short description of series [8]: Terminal half life in rat liver microsomes by LC-MS/MS analysis. Type of series: ADME, microsome. The conditions noted are these: read-out: beta t1/2 (converted). A digest of the protocol: as §2
Series [9] deals with Receptor-type tyrosine-protein kinase FLT3 (Homo sapiens) (UniProt P36888). Put plainly: Inhibition of FLT3 phosphorylation in human MV4-11 cells assessed as decrease in ERK phosphorylation at 0.02 to 1 uM after 24 hrs by Western blot analysis. The format is cell-based. A digest of the protocol:
as §1

Series [10] is described as follows: Intrinsic clearance in mouse liver microsomes by LC-MS/MS analysis. Conditions: read-out: CLH. Type of series: ADME, microsome.
Series [11] deals with MV4-11. Put plainly: Antitumor activity against human MV4-11 cells xenografted in nu/nu mouse assessed as tumor regression at 40 mg/kg, iv qd measured on day 21 relative to vehicle-treated control. Type of series: functional. A digest of the protocol:
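Female nu/nu mice bearing MV4-11 xenografts; dosing began once tumors reached 200 mm3. Given iv once daily for 21 days, with a vehicle-only group. Body weight and tumor size tracked relative to initial values, set as 100%. Tumors weighed at the end of the 22-day treatment period.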

A further series relates to MCF7. Put plainly: Growth inhibition of human MCF7 cells after 72 hrs by CellTiter-Glo assay. The format is functional. Conditions: MCF7, 72 h.
Series [12] has as its target Cyclin-dependent kinase 4/cyclin D1 (Homo sapiens, UniProt P11802). Put plainly: Inhibition of human CDK4/Cyclin D1 using RB protein as substrate preincubated for 20 mins followed by [gamma-33P]-ATP addition measure after 120 mins by filter binding method. The format is protein-complex assay. A digest of the protocol: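 Compound preincubated with kinase 20 min at room temperature. Reaction started with 10 μM [γ-33P]ATP and run 120 min at 25°C. Filter-binding read-out, curve-fitted IC50; mean ± SD of three independent experiments.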

For series [13], the system named is HCT-116. Put plainly: Cell cycle arrest in human HCT116 cells assessed as accumulation at G2/M phase at 0.1 to 1 uM after 24 hrs by propidium iodide/BrdU staining-based flow cytometric method. The format is functional. An outline of the steps: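 Cells treated with compound for 24 h, then fixed. Double-stained with propidium iodide and BrdU for flow cytometric analysis of cell cycle distribution.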

In series [14] the test system is MV4-11. The series is described as follows: Induction of apoptosis in human MV4-11 cells at 2 uM after 24 hrs by annexin V-FITC/propidium iodide staining-based flow cytometric method. Type of series: functional, cell-based.
Series [15] deals with HCT-116. Put plainly: Growth inhibition of human HCT116 cells after 72 hrs by CellTiter-Glo assay. Type of series: functional. The conditions noted are these: HCT-116, 72 h.
Series [16] deals with Receptor-type tyrosine-protein kinase FLT3 (Homo sapiens) (UniProt P36888). The series is described as follows: Inhibition of FLT3 phosphorylation in human MV4-11 cells assessed as decrease in STAT5 phosphorylation at 0.02 to 1 uM after 24 hrs by Western blot analysis. The format is cell-based. An outline of the steps:
as §1

Series [17] can be described thus: Intrinsic clearance in cynomolgus monkey liver microsomes by LC-MS/MS analysis. The format is ADME, Macaca fascicularis, microsome. The conditions noted are these: read-out: CLH.
The test system of a further series is Lymphocyte. Put plainly: Cytotoxicity against human lymphocytes assessed as decrease in cell viability after 72 hrs by MTT assay. Type of series: cell-based.

One compound from ChEMBL document CHEMBL4052828, “Discovery of 4-((7H-Pyrrolo[2,3-d]pyrimidin-4-yl)amino)-N-(4-((4-methylpiperazin-1-yl)methyl)phenyl)-1H-pyrazole-3-carboxamide (FN-1501), an FLT3- and CDK-Kinase Inhibitor with Potentially High Efficiency against Acute Myelocytic Leukemia” (J Med Chem, 2018) can be followed below.

Active and inactive are the calls of the source. The calls are words filed in the database; no cut-off is given here.

Chain of Receptor-type tyrosine-protein kinase FLT3 (Homo sapiens) (P36888 whole entry): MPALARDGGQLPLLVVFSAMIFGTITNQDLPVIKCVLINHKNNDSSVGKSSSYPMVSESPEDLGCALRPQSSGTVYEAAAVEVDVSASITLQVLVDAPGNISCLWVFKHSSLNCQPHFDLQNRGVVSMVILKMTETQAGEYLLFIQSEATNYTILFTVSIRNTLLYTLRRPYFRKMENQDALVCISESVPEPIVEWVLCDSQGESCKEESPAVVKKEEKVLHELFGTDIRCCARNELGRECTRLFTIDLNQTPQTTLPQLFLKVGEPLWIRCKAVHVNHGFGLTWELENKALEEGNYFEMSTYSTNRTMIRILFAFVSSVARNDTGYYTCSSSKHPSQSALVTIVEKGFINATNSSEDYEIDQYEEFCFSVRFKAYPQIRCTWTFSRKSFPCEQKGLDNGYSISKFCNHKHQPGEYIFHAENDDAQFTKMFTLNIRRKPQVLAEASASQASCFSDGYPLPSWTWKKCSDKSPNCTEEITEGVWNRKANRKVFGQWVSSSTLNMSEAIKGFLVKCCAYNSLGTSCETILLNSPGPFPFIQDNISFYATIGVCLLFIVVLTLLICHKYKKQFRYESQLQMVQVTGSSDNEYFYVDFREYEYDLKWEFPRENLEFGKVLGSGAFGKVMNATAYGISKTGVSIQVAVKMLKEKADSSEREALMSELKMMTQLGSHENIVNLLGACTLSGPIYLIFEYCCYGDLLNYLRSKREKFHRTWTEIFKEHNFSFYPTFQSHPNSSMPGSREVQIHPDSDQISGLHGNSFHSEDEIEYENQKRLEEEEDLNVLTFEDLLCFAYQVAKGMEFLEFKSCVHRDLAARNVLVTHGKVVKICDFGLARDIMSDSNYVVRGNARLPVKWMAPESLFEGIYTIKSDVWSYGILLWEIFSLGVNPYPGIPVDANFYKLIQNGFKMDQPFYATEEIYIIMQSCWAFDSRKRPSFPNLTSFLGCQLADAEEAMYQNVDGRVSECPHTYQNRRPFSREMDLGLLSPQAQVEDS
Chain of Cyclin-dependent kinase 4/cyclin D1 (P11802 whole entry): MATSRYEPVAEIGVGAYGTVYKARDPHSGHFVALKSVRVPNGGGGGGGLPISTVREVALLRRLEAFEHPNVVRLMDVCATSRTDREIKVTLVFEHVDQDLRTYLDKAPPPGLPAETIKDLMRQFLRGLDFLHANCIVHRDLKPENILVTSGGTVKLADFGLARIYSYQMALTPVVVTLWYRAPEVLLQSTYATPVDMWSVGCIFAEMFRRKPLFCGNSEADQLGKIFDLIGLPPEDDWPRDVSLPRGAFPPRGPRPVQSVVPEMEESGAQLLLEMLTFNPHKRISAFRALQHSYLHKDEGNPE
Chain of Cyclin-dependent kinase 4/cyclin D1 (P24385 whole entry, further chain): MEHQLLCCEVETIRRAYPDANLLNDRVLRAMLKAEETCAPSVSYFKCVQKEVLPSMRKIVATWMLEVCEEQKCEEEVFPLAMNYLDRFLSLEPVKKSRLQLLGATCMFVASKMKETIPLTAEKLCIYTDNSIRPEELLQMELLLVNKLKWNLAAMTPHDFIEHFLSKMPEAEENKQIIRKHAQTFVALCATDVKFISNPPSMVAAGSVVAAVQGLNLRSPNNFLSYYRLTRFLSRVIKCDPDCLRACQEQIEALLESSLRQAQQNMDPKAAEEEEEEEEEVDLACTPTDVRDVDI

For orientation: GI50 means the concentration giving 50% growth inhibition. Usually IC50 stands for the concentration that inhibits the measured activity by half. On to `CN1CCN(Cc2ccc(NC(=O)c3n[nH]cc3Nc3ncnc4[nH]ccc34)cc2)CC1`, for which the Activity with MV4-11 [1] was 28.54%; with MV4-11 [3], -6.11%; in the series with MV4-11 [5], 9.33%; with MV4-11 [7], 13.44%; in the series with MV4-11 [11], 81.33%; in the series on MV4-11 [14], “Dose-dependent effect”. In addition, the inhibition result in series [2], in [9] and in series [16] was “Active” each time. Besides, the half-life in series [4] is 103 min; in series [8] it was 61.9 min. For the same compound, the GI50 was found to be 50 nM in the series with RS4-11, 2840 nM in the series on MCF7 and 90 nM in the series on HCT-116 [15]. Also, the CLint scaled in series [6] was found to be 13.3 mL/min/kg; in [10], 139 mL/min/kg; in series [17] it was 36.5 mL/min/kg. Further, the values for the IC50 (on CDK2/Cyclin A1; in series [12]; in the series on Lymphocyte) were 2.47 nM, 0.85 nM and 492 nM, respectively. For the same compound, the result in the series with HCT-116 [13] was Active.
